Laboratory results taken from PubChem BioAssay.
Activity calls are given as the source filed them.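 Rule for the calls, unless noted: active = duplicate-averaged activation above buffer control mean plus 5 SD of those controls; inactive = the rest.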

Test system: not listed separately
Experiment: nonspecific flux increase, KCNQ1-free cells – parental CHO cells, counter-screen for KCNQ1 potentiator project (AID 493006);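 for activation: fluorescence ratio of max minus min over baseline after K+ and Tl+ depolarization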
Settings: parental CHO-K1 cells, FluxOR thallium flux, at 10 µM; hits give high values
How it was run: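 Benchmarks – buffer and R-L3 controls · Assay system – untransfected host CHO-K1 cells with FluxOR thallium dye · Measure – fluorescence change ratio scaled 0% buffer, 100% R-L3 · Technique – kinetic thallium-flux fluorescence · Timing – overnight 37 °C plating, 90 min RT dye, 20 min compound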

Row | Compound | outcome | activation
1 | CCOC(=O)c1c(NC(=S)NCCc2ccccc2)sc2c1CC(C(C)C)OC2 (stereo not given) | inactive | 
2 | CCOC(=O)c1c(NS(C)(=O)=O)sc2c1CCC(C)C2 (stereo not given) |  | 173% (active)
3 | Clc1ccc(-c2csc(N3CCc4ccccc4C3)n2)cc1 | inactive | 
4 | CC1CCCC(NC(=S)NC(=O)c2ccccc2Br)C1C (stereo not given) | inactive | 
5 | CCOc1ccc(N2CC(C(=O)Nc3cc(Cl)ccc3-n3cncn3)CC2=O)cc1 (stereo not given) | inactive | 
6 | COc1cccc2sc(Nc3nnc(-c4ccccc4Cl)o3)nc12 | inactive | 
7 | N=c1sccn1CC(=O)Nc1cc(Cl)ccc1Oc1ccccc1 | inactive | 
8 | CC(C)(C)c1cc(-c2csc(Nc3ccccc3)[n+]2Cc2ccc(C(=O)O)cc2)cc(C(C)(C)C)c1O |  | 327% (active)
9 | COC(=O)c1cccnc1NC(=S)NC1CCCCC1 |  | 208% (active)
10 | CC(C)CCn1c(=S)[nH]c2ncccc2c1=O |  | 152% (active)
11 | O=[N+]([O-])c1cccc(-c2ccc3nnc(SCc4ccccn4)n3n2)c1 | inactive | 
12 | COC(=O)c1c(NS(=O)(=O)c2ccc3ccccc3c2)sc2c1CCCC2 |  | 216% (active)
13 | Cc1noc(C)c1CSc1ncnc2sc(C)c(C)c12 | inactive | 
14 | COc1ccc(C(=O)Nc2ccnn2C2CCN(Cc3ccncc3)CC2)cc1 | inactive | 
15 | Cc1cc2ccccn2c1C(=S)NC(=O)c1ccccc1 |  | 290% (active)
16 | S=c1nc[nH]c2c1cnn2-c1ccccc1 |  | 168% (active)
17 | Cc1snnc1C(=O)NC(=S)Nc1ccccc1 |  | 205% (active)
18 | CCOC(=O)C1CCN(C(=O)c2c(C)oc3c2C(=O)c2ccccc2C3=O)CC1 | inactive | 
19 | COc1ccc(OC)c(NC(=O)C(=O)NNC(=O)C23CC4CC(CC(C4)C2)C3)c1 |  | 404% (active)
20 | COc1cccc(C=NCC(C)N=Cc2cccc(OC)c2O)c1O (stereo not given) | inactive | 

Row | Compound | outcome | activation
21 | Cc1ccc(/C=C/C(=O)c2ccccc(=O)c2O)c(C)c1 |  | 244% (active)
22 | COc1ccc(Nc2nc(-c3sc(C)nc3C)cs2)c(OC)c1 | inactive | 
23 | CN(C)CC(CCCCC(CN(C)C)C(=O)c1ccccc1)C(=O)c1ccccc1 (stereo not given) | inactive | 
24 | O=C(CN(Cc1ccccc1Cl)C(=O)c1csnn1)NC1CCCC1 | inactive | 
25 | CCCCCC/C(C)=C1/SC(=S)NC1=O |  | 752% (active)
26 | CSc1ccc(NC(=O)CC(C)=O)cc1 | inactive | 
27 | S=c1[nH]c(-c2ccccc2)cs1 |  | 380% (active)
28 | COc1ccc(C(=O)NC(=S)N2CCC(C)CC2)cc1Br |  | 185% (active)
29 | CN(C)c1ccc(-c2nn3c(-c4ccccc4Cl)nnc3s2)cc1 | inactive | 
30 | CNC(=S)Nc1sc2c(c1C(=O)OC)CCC2 |  | 252% (active)
31 | COc1ccc(CCNC(=O)c2c(C)nc3ccccn23)cc1 | inactive | 
32 | CCOc1ccc(-c2noc(CCC(=O)NC3CCCC3)n2)cc1OC | inactive | 
33 | Cc1ccc(C)c(NC(=S)NC(=O)c2cncc(Br)c2)c1 | inactive | 
34 | CN(C)CCNc1ncnc2c1sc1nc(N3CCCC3)c3c(c12)CC(C)(C)OC3 | inactive | 
35 | O=C(c1ccc(Cl)cc1)c1c[nH]c(C(=O)C(Cl)(Cl)Cl)c1 | inactive | 
36 | FC(F)(F)c1cnc2c(c1)[nH]c(=S)n2-c1ccc(Cl)cc1 |  | 142% (active)
37 | Oc1ccc(N=Nc2ccc3c(c2)OCCO3)c2cccnc12 |  | 261% (active)
38 | O=c1c2cccnc2n(-c2ccccc2)n1Cc1ccc(Cl)cc1 | inactive | 
39 | Oc1c(N=NC(=S)Nc2ccccc2F)c2ccccc2n1Cc1ccccc1Cl |  | 180% (active)
40 | Oc1c(Br)cc(Br)cc1C=Nc1ccc2c(c1)OCO2 |  | 172% (active)

Biological target: Potassium voltage-gated channel subfamily KQT member 1 (Homo sapiens) (UniProt P51787)
Experiment: enhancement of KCNQ1 channel thallium flux – FluxOR thallium flux, CHO cells, duplicates, confirmation (AID 493007;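 active = potentiation averaged over duplicate wells exceeding buffer-only control mean by more than 3 SD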;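 for outcome: cells depolarized by a potassium plus thallium sulfate stimulus after compound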)
Settings: KCNQ1 cell line, FluxOR thallium flux fluorescence, at 10 µM; hits give high values, % of reference activator effect, buffer zero
How it was run: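 Material: CHO cells stably expressing the KCNQ1 potassium channel / Times: dye 90 min then compound 20 min, both at room temperature / Detection: kinetic thallium influx fluorescence with FluxOR dye, 10 s baseline, 110 s post-stimulus / Benchmarks: buffer-only wells as 0% and R-L3 activator as 100% / Replicates: each compound tested in duplicate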

Sequence of Potassium voltage-gated channel subfamily KQT member 1 (Homo sapiens) (P51787 whole entry, looked up): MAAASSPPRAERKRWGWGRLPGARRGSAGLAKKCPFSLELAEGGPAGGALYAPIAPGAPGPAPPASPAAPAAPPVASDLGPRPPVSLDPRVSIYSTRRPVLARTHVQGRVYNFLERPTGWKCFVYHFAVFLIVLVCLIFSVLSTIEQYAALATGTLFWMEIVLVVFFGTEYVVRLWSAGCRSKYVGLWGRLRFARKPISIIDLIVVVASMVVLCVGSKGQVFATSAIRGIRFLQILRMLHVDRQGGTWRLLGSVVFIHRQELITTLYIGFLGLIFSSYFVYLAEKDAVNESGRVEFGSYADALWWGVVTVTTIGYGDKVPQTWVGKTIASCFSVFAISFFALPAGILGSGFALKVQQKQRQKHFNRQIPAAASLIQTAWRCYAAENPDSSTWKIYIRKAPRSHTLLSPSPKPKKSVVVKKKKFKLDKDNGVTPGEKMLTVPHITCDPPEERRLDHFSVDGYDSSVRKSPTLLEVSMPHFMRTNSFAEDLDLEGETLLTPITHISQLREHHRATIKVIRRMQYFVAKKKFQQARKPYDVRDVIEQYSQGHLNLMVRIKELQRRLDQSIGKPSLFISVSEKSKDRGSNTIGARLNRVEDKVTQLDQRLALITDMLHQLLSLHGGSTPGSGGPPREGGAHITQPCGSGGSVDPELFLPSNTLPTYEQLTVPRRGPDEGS

Row | Compound | potentiation | outcome
41 | CCOC(=O)c1c(NC(=S)NCCc2ccccc2)sc2c1CC(C(C)C)OC2 (stereo not given) | 32% (active) | 
42 | CCOC(=O)c1c(NS(C)(=O)=O)sc2c1CCC(C)C2 (stereo not given) | 24.5% (active) | 
43 | Clc1ccc(-c2csc(N3CCc4ccccc4C3)n2)cc1 |  | inactive
44 | CC1CCCC(NC(=S)NC(=O)c2ccccc2Br)C1C (stereo not given) | 29.5% (active) | 
45 | CCOc1ccc(N2CC(C(=O)Nc3cc(Cl)ccc3-n3cncn3)CC2=O)cc1 (stereo not given) |  | inactive
46 | COc1cccc2sc(Nc3nnc(-c4ccccc4Cl)o3)nc12 | 112% (active) | 
47 | N=c1sccn1CC(=O)Nc1cc(Cl)ccc1Oc1ccccc1 |  | inactive
48 | CC(C)(C)c1cc(-c2csc(Nc3ccccc3)[n+]2Cc2ccc(C(=O)O)cc2)cc(C(C)(C)C)c1O | 54.5% (active) | 
49 | COC(=O)c1cccnc1NC(=S)NC1CCCCC1 | 36.5% (active) | 
50 | CC(C)CCn1c(=S)[nH]c2ncccc2c1=O |  | inactive
51 | O=[N+]([O-])c1cccc(-c2ccc3nnc(SCc4ccccn4)n3n2)c1 |  | inactive
52 | COC(=O)c1c(NS(=O)(=O)c2ccc3ccccc3c2)sc2c1CCCC2 | 60.5% (active) | 
53 | Cc1noc(C)c1CSc1ncnc2sc(C)c(C)c12 |  | inactive
54 | COc1ccc(C(=O)Nc2ccnn2C2CCN(Cc3ccncc3)CC2)cc1 |  | inactive
55 | Cc1cc2ccccn2c1C(=S)NC(=O)c1ccccc1 | 102% (active) | 
56 | S=c1nc[nH]c2c1cnn2-c1ccccc1 | 29.5% (active) | 
57 | Cc1snnc1C(=O)NC(=S)Nc1ccccc1 | 90% (active) | 
58 | CCOC(=O)C1CCN(C(=O)c2c(C)oc3c2C(=O)c2ccccc2C3=O)CC1 |  | inactive
59 | COc1ccc(OC)c(NC(=O)C(=O)NNC(=O)C23CC4CC(CC(C4)C2)C3)c1 | 244% (active) | 
60 | COc1cccc(C=NCC(C)N=Cc2cccc(OC)c2O)c1O (stereo not given) |  | inactive

Row | Compound | potentiation | outcome
61 | Cc1ccc(/C=C/C(=O)c2ccccc(=O)c2O)c(C)c1 | 118% (active) | 
62 | COc1ccc(Nc2nc(-c3sc(C)nc3C)cs2)c(OC)c1 |  | inactive
63 | CN(C)CC(CCCCC(CN(C)C)C(=O)c1ccccc1)C(=O)c1ccccc1 (stereo not given) |  | inactive
64 | O=C(CN(Cc1ccccc1Cl)C(=O)c1csnn1)NC1CCCC1 |  | inactive
65 | CCCCCC/C(C)=C1/SC(=S)NC1=O | 264% (active) | 
66 | CSc1ccc(NC(=O)CC(C)=O)cc1 |  | inactive
67 | S=c1[nH]c(-c2ccccc2)cs1 | 184% (active) | 
68 | COc1ccc(C(=O)NC(=S)N2CCC(C)CC2)cc1Br | 90% (active) | 
69 | CN(C)c1ccc(-c2nn3c(-c4ccccc4Cl)nnc3s2)cc1 |  | inactive
70 | CNC(=S)Nc1sc2c(c1C(=O)OC)CCC2 | 89.5% (active) | 
71 | COc1ccc(CCNC(=O)c2c(C)nc3ccccn23)cc1 |  | inactive
72 | CCOc1ccc(-c2noc(CCC(=O)NC3CCCC3)n2)cc1OC |  | inactive
73 | Cc1ccc(C)c(NC(=S)NC(=O)c2cncc(Br)c2)c1 | 18.5% (active) | 
74 | CN(C)CCNc1ncnc2c1sc1nc(N3CCCC3)c3c(c12)CC(C)(C)OC3 | 32% (active) | 
75 | O=C(c1ccc(Cl)cc1)c1c[nH]c(C(=O)C(Cl)(Cl)Cl)c1 |  | inactive
76 | FC(F)(F)c1cnc2c(c1)[nH]c(=S)n2-c1ccc(Cl)cc1 | 27% (active) | 
77 | Oc1ccc(N=Nc2ccc3c(c2)OCCO3)c2cccnc12 | 92.5% (active) | 
78 | O=c1c2cccnc2n(-c2ccccc2)n1Cc1ccc(Cl)cc1 |  | inactive
79 | Oc1c(N=NC(=S)Nc2ccccc2F)c2ccccc2n1Cc1ccccc1Cl | 81.5% (active) | 
80 | Oc1c(Br)cc(Br)cc1C=Nc1ccc2c(c1)OCO2 |  | inactive
